Hits are enriched below; roughly 1.9% of the tested compounds scored in any of these assays.
NadD block: NadD (S. aureus) enzyme inhibition | purified NadD enzyme, colorimetric absorbance read-out | inhibition, % at 20 µM | 360,000 tested, 0.78% active | AID 602399; in the data active means inhibition above about 26%
core dimer inh: blocks dimerization of HCV core protein; inhibition, % at 5 µM; TR-FRET GST/Flag-core106 dimerization, 1536-well; 300,000 tested, 0.33% active;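 active means inhibition above the mean of all tested compounds plus 3 SD, set per screening campaign, cut at about 45% in these data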
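System: GST-tagged and Flag-tagged HCV core protein residues 1-106 / Input: core106 proteins, GST 13.5 nM and Flag 17 nM / Buffer or medium: KF-containing HEPES buffer, pH 7.45, DTT, CHAPS, BSA / Probe or stimulus: Eu-anti-GST and XL665-anti-Flag labelled anti-tag antibodies / Schedule: 4 h, 22.5 °C incubation / Technique: TR-FRET 671 and 617 nm emission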
IMP-1 inh-1: inhibitors of Pseudomonas aeruginosa IMP-1 metallo-beta-lactamase; purified IMP-1, nitrocefin hydrolysis, epi-absorbance fluorescence; inhibition, % at 5.6 µM; 290,000 tested, 0.45% active; AID 1556;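 active means inhibition above the mean plus 3 SD of all compounds in the same screening run, cut at about 4.5% in these data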;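 further: 0% = IMP-1 with DMSO and 100% = DMSO wells lacking enzyme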
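assay system = purified recombinant IMP-1 metallo-beta-lactamase enzyme | schedule = 15 min preincubation plus 25 min reaction at 25 °C | signal = Epi-absorbance fluorescence, 480 nm excitation, 530 nm emission | read-out basis = percent inhibition from optical density relative to buffer-blank wells | controls = IMP-1 with DMSO as 0%, enzyme-free DMSO as 100%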
VIM-2 inhibitor: inhibitors of Pseudomonas aeruginosa VIM-2 metallo-beta-lactamase; purified VIM-2, nitrocefin hydrolysis, epi-absorbance fluorescence; inhibition, % at 5.6 µM; 290,000 tested, 0.89% active;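 active means inhibition above the mean of all tested compounds plus 3 SD, cutoff set per screening run, cut at about 7.5% in these data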;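 further: red hydrolysis product quenches plate fluorescence so inhibitors raise well fluorescence; 0% = enzyme with DMSO and 100% = DMSO without enzyme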
IMP-1 inh-2: selectivity counter-screen for VIM-2 inhibitors: IMP-1 metallo-beta-lactamase inhibitors; shares compounds with VIM-2 inhibitor; purified IMP-1, nitrocefin hydrolysis, epi-absorbance fluorescence; inhibition, % at 5.6 µM; 1,300 tested, under 10 active; AID 1856; call rule not given here;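 further: 0% = enzyme with vehicle and 100% = vehicle without enzyme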
VIM-2 FRET ctr: counter-screen for VIM-2 inhibitors: epi-absorbance artifacts via FRET. shares compounds with VIM-2 inhibitor. purified VIM-2, CCF2 FRET substrate hydrolysis. inhibition, % at 5.6 µM. 1,300 tested, 23% active. AID 1857;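 active means inhibition above the mean of all tested compounds plus 3 SD, cut at about 19% in these data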;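 further: 0% = VIM-2 plus DMSO and 100% = no enzyme wells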
TEM-1 counter: blocks E. coli TEM-1 beta-lactamase in VIM-2 selectivity screen. AID 1866. Purified TEM-1, nitrocefin hydrolysis, epi-absorbance fluorescence. shares compounds with VIM-2 inhibitor. inhibition, % at 5.6 µM. 1,300 tested, 3% active;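 active means inhibition above that campaign's mean inhibition plus 3 SD, cut at about 0.46% in these data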;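 further: 0% = TEM-1 with DMSO and 100% = TEM-1 with 100 µM potassium clavulanate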
Target sequence (P62593 whole entry, looked up): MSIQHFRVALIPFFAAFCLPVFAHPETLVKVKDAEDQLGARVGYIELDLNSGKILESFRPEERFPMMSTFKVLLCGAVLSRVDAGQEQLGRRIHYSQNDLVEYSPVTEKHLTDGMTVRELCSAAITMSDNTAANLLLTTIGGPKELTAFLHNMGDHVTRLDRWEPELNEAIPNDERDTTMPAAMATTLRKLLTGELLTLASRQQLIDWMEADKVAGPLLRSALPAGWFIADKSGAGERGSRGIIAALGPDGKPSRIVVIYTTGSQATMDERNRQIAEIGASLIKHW
VIM-2 inh conf: confirmation of P. aeruginosa VIM-2 metallo-beta-lactamase inhibitors | shares compounds with VIM-2 inhibitor | purified VIM-2, nitrocefin hydrolysis, epi-absorbance | 1,300 tested, 96% active | inhibition, % at 5.6 µM;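 active means inhibition of the VIM-2 beta-lactamase enzyme above about 11% from the earlier first-round screen, limit read from the data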;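 further: 0% = VIM-2 with DMSO and 100% = buffer wells without enzyme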
* = called active by the depositor; · = not tested or not shown.

SMILES	NadD block	core dimer inh	IMP-1 inh-1	VIM-2 inhibitor	IMP-1 inh-2	VIM-2 FRET ctr	TEM-1 counter	VIM-2 inh conf
CC(=O)c1c(C)[nH]c(C(=O)OCC(=O)Nc2sc3c(c2C#N)CCC(C)C3)c1C (stereo not drawn)	25	24	0	-3	·	·	·	·
Oc1cccc(/C=N/Nc2nn3cnnc3c3ccccc23)c1	22	0	-4	16*	-4	0	-5	37*
O=C(CSc1nnc(NC(=O)c2ccccc2)s1)NCc1ccco1	0	7	-2	25*	-4	44*	-4	28*
Cc1c(OC(C)C(=O)NCc2ccccn2)ccc2c3c(c(=O)oc12)CCCC3 (stereo not drawn)	-1	0	-4	16*	-3	0	-11	23*
Cc1cc(=O)oc2cc(OCC(=O)NCc3ccncc3)ccc12	12	-1	-3	2	·	·	·	·
COc1ccc(OC)c(Nc2nc(NCCCN(C)C)nc(N)c2[N+](=O)[O-])c1	-9	-7	0	19*	-4	2	-8	29*
Cc1sc2ncnc(Oc3ccc(-n4ccnc4)cc3)c2c1C	8	6	-2	74*	-2	-7	-5	85*
O=C(COC(=O)CCc1nc2ccccc2s1)Nc1nc(-c2ccccc2)cs1	-7	12	-2	-1	·	·	·	·
CC(/C=N/NC(=S)Nc1cccc(S(=O)(=O)N(C)C)c1)c1ccccc1 (stereo not drawn)	4	1	-4	46*	-2	67*	-3	52*
NS(=O)(=O)c1ccc(CCNC(=O)COc2ccc3c4c(c(=O)oc3c2)CCC4)cc1	-4	-8	-3	19*	-3	-4	-8	28*
CC(C)n1cc(/C=N/NC(=O)COc2cccc3cccnc23)c2ccccc21	6	11	1	2	·	·	·	·
CCSc1nnc(NC(=O)C2CC(=O)N(Cc3ccc(C)cc3)C2)s1 (stereo not drawn)	0	1	0	0	·	·	·	·
CCN(CC)CCSc1nnc2c3cc(C)ccc3n(Cc3ccccc3)c2n1	8	2	-2	23*	-3	4	-7	43*
Cc1ccc2oc(=O)c3cc(C(=O)NCCCN4CCN(C)CC4)sc3c2c1	-3	4	-2	13*	-2	0	-9	20*
O=c1[nH]c2c(s1)C(c1cccnc1)C1C3CCC(C3)C1S2 (stereo not drawn)	-5	0	4	84*	-4	89*	-10	83*
Cc1cnc(C(=O)OCC(=O)Nc2ccccc2[N+](=O)[O-])cn1	4	·	·	·	·	·	·	·
O=C(O)C1Sc2[nH]c(=O)sc2C2c3cc(Cl)ccc3OC(=O)C12 (stereo not drawn)	0	-3	-2	14*	-1	41*	-8	29*
Cc1ccc(OCC(=O)NC2CCSc3ccccc32)cc1 (stereo not drawn)	-1	-4	·	·	·	·	·	·
COc1ccc(-c2cc(C(F)(F)F)nc(N3CCN(C)CC3)n2)cc1OC	-10	-6	0	18*	-2	1	-6	30*
CCn1c(=O)c(CCC(=O)NCC2CCCO2)c(C)c2c(C)nn(-c3ccccc3)c21 (stereo not drawn)	-7	-26	-1	1	·	·	·	·
C=CCn1c(SCC(=O)N2CCN(CCO)CC2)nc2sc3c(c2c1=O)CCC3	4	1	0	50*	-3	1	-9	64*
CCc1nc2ccc(C(=O)N3CCNC(=O)C3)cn2c1N(C)CCC(C)C	2	·	·	·	·	·	·	·
COc1ccc(-c2nc(-c3ccccc3)c(-c3cc([N+](=O)[O-])ccc3C)[nH]2)cc1O	14	4	-4	-2	·	·	·	·
O=S(=O)(NCc1ccccc1)[C@@H]1CC2C=CC1C2 (stereo partly drawn)	-3	·	·	·	·	·	·	·
COc1cccc(CNC(=O)Cc2ccc(S(=O)(=O)N3CCOCC3)s2)c1	-3	3	·	·	·	·	·	·
Cc1sc2ncnc(NCCCn3ccnc3)c2c1C	1	-4	-3	21*	-4	-4	-7	34*
O=C(N/C(=C\c1cccs1)C(=O)N1CCOCC1)c1cccs1	-1	-2	-2	0	·	·	·	·
CC(C)n1cnc2c(NCc3ccccc3)cc(N[C@H](C)CO)cc21	9	·	·	·	·	·	·	·

Screening data: PubChem, several laboratories
